E-sel inducer = E-selectin induction on HUVECs | P16581 | HUVEC E-selectin immunofluorescence imaging; normalized: neutral wells 0, TNF-alpha wells 100 | activation, % at 7.58 µM | 260,000 tested, 0.37% active | AID 686992;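 active = mean E-selectin-positive cell signal at least 10% of the positive control, reached in at least 60% of replicates, without over 20% cell loss; inconclusive = no rule given, readout overlaps actives, possibly toxicity-flagged; inactive = the rest, including those meeting only one limit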
Target sequence (P16581 whole entry, looked up): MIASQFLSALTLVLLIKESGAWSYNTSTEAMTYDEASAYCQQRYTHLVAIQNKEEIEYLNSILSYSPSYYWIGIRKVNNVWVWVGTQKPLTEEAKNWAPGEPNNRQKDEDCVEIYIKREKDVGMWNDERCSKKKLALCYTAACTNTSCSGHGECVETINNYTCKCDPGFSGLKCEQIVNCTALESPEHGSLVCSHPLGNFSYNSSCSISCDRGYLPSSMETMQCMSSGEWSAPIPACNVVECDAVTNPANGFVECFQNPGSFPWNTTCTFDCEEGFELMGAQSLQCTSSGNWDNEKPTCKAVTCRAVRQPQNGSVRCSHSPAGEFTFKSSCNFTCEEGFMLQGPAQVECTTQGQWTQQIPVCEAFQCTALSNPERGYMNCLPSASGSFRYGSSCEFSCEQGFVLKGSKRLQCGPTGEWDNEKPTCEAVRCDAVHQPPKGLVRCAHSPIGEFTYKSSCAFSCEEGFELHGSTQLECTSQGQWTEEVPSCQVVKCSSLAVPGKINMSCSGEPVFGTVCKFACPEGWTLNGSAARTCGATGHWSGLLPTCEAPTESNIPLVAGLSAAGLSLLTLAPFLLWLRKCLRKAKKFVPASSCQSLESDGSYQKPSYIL
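Material: HUVEC primary endothelial cells; Amount: 3,000 cells per well; Dosing: single concentration; Medium: EGM-2 growth medium on 0.1% gelatin-coated wells; Read-out basis: percent E-selectin-positive cells; Signal: immunofluorescence imaging; Control set: TNF-alpha, DMSO.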
SIRT5 block = inhibitors of human sirtuin-5 desuccinylase. Q9NXA8. Purified SirT5, succinyl-peptide AMC, trypsin-coupled fluorescence. inhibition, % at 15 µM. 330,000 tested, 1.1% active. AID 652115; in the data active = inhibition above about 15%; inconclusive = no clear call, values can overlap the other calls
DENV2 CPE rescue = inhibitors of DENV2 cytopathic effect; 350,000 tested, 1.7% active; CPE inhibition, % at 9.99 µM; DENV2-infected cells, cytopathic effect rescue, plate reader; in the data active = CPE inhibition above about 20%, passing the limit was not always enough; inconclusive = no clear call, values can overlap the other calls; tested in BHK-21 cells;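 note: 0% = median of neutral control wells and 100% = median of positive control wells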
Numbers without * were called inactive. Rows were chosen to be rich in hits. Some 2.8% of all compounds tested hit in one or more screens of this group.

Cc1cc(C(=O)N/N=C/C=C/c2ccc([N+](=O)[O-])cc2)n[nH]1 was read as E-sel inducer 54*, SIRT5 block -2 and DENV2 CPE rescue -9.
O=C(O)CN1C(=O)/C(=C\c2cccc(OCc3ccc(Cl)cc3Cl)c2)SC1=S was read as SIRT5 block 15* and DENV2 CPE rescue -6.
`Cc1ccc(Cc2c(-c3ccc(Cl)cc3)nc3ccc(Cl)cn23)cc1` gave E-sel inducer 0, SIRT5 block -4 and DENV2 CPE rescue -2.
For COCCNC(=O)/C(C#N)=C/c1cc(C)n(C2CCCCC2)c1C the results were SIRT5 block 16* and DENV2 CPE rescue inconclusive.
C[C@H](CO)N1C[C@H](C)[C@H](CN(C)C(=O)Nc2ccc3c(c2)OCO3)Oc2cc(C3=CCCCC3)ccc2S1(=O)=O was read as E-sel inducer 0, SIRT5 block 14 and DENV2 CPE rescue 2.
`C[C@]1(C(=O)NCc2cc(F)cc(C(F)(F)F)c2)C=C[C@@H](Cc2ccccc2)N1C(=O)c1ccccc1` gave E-sel inducer 0, SIRT5 block 34* and DENV2 CPE rescue inconclusive.
`CS(=O)(=O)N(CC(=O)N1CCCC1)c1cccc(F)c1` gave SIRT5 block 101* and DENV2 CPE rescue -1.
COC(=O)[C@H]1[C@H](CO)[C@H]2Cn3c(ccc(-c4cncnc4)c3=O)[C@H]2N1C(=O)C1CCC1 was read as E-sel inducer 1, SIRT5 block -31 and DENV2 CPE rescue -3.
For C[C@H](CO)N1C[C@H](C)[C@H](CN(C)C(=O)Nc2cccc3ccccc23)Oc2ncc(C#CCC3CCCC3)cc2C1=O the results were E-sel inducer 0, SIRT5 block 8 and DENV2 CPE rescue 18.
C=CCN1C=C2C(=O)C(C)(OC(=O)c3cccs3)C(=O)C=C2C=C1CCCC(=O)OC (stereo unspecified) was read as E-sel inducer 0 and DENV2 CPE rescue inconclusive.
For O=C(CN1CCN(S(=O)(=O)c2ccc(F)cc2)CC1)NC1CCCC1 the results were E-sel inducer -1, SIRT5 block -3 and DENV2 CPE rescue -9.
Screening CN(C)C(=O)C[C@H]1CC[C@H]2[C@@H](COc3ccc(NS(=O)(=O)c4cccc(F)c4)cc3C(=O)N2C)O1 returned E-sel inducer 0, SIRT5 block -2 and DENV2 CPE rescue 11.
Screening COc1cc(NS(=O)(=O)c2ccc(C)cc2)c2c(c1N)C(=O)c1ccccc1C2=O returned E-sel inducer 127*, SIRT5 block -6 and DENV2 CPE rescue 6.
`C[C@@H]1CN([C@H](C)CO)C(=O)Cc2cc(NS(=O)(=O)c3ccc(Cl)cc3)ccc2O[C@@H]1CN(C)Cc1ccc(C(F)(F)F)cc1` gave E-sel inducer 1, SIRT5 block -3 and DENV2 CPE rescue -11.
`Cc1nn(C)cc1NC(=O)C[C@H]1CC[C@@H]2[C@@H](COc3ccc(NC(=O)C4CCC4)cc3C(=O)N2C)O1` gave E-sel inducer 2.
Screening COc1ccc(OCC(O)CNC(=O)c2ccc(C)cc2)cc1 (stereo unspecified) returned DENV2 CPE rescue 14.
Screening O=C(C[C@H]1C[C@H]2c3cc(NS(=O)(=O)c4ccc(F)cc4)ccc3O[C@H]2[C@@H](CO)O1)NCCc1ccccc1 returned E-sel inducer -1, SIRT5 block 1 and DENV2 CPE rescue 59*.
`CC(=O)N(C)C[C@H]1Oc2ncc(/C=C/c3ccccc3)cc2C(=O)N([C@@H](C)CO)C[C@H]1C` gave E-sel inducer 0, SIRT5 block -10 and DENV2 CPE rescue -1.
C[C@H](CO)N1C[C@H](C)[C@@H](CN(C)S(=O)(=O)c2ccccc2F)OCc2cnnn2CCCC1=O was read as E-sel inducer 0, SIRT5 block -4 and DENV2 CPE rescue 5.
Screening CCCNC(=O)Nc1ccc2c(c1)C(=O)N(C)[C@H]1CC[C@@H](CC(=O)NCC3CCCCC3)O[C@H]1CO2 returned E-sel inducer 0, SIRT5 block 2 and DENV2 CPE rescue -9.
C[C@H]1CN([C@@H](C)CO)S(=O)(=O)c2ccc(C3=CCCC3)cc2O[C@H]1CN(C)C(=O)C1CCC1 was read as E-sel inducer 0, SIRT5 block 4 and DENV2 CPE rescue 21*.
`CS(=O)(=O)N1CC2(C1)[C@@H](c1ccccc1)[C@@H](CO)N2Cc1ccc(F)cc1` gave E-sel inducer 0, SIRT5 block 5 and DENV2 CPE rescue 17.
Screening Cc1cc(Cc2cc(C)c(N)cc2C)c(C)cc1N returned E-sel inducer 2, SIRT5 block 21* and DENV2 CPE rescue -1.
For COc1ccc(S(=O)(=O)Nc2ccc3c(c2)C(=O)N([C@H](C)CO)C[C@H](C)[C@H](CN(C)C(=O)Nc2ccc(F)cc2)OCCCC[C@H](C)O3)cc1 the results were E-sel inducer 0, SIRT5 block 17* and DENV2 CPE rescue -4.
COCC(=O)N1[C@@H]2CN(C(=O)c3ccncc3)c3ccccc3[C@@H]2[C@@H]1CO was read as E-sel inducer 0.
For CC=Cc1ccc2n(c1=O)C[C@@H]1[C@@H](CO)[C@H](C(=O)N3CCOCC3)N(Cc3ccccc3OC)[C@H]21 (mixture of isomers) the results were E-sel inducer 0, SIRT5 block -2 and DENV2 CPE rescue -4.
For COc1ccc(CNC(=O)O[C@@H]2C[C@H]3C(=O)N(c4ccccc4)C(=O)[C@H]3[C@@]3(CN(S(=O)(=O)c4ccc(C)cc4)C[C@H]3C)[C@@H]2O)cc1OC the results were E-sel inducer -1, SIRT5 block -1 and DENV2 CPE rescue -1.
For CO[C@@H]1CN(C)C(=O)c2ccc(NC(=O)C3CCC3)cc2OC[C@H](C)NC[C@@H]1C the results were E-sel inducer 0, SIRT5 block -4 and DENV2 CPE rescue 34*.
For COCCNC(=O)C[C@H]1C[C@H]2c3cc(NC(=O)C4CCC4)ccc3O[C@H]2[C@H](CO)O1 the results were E-sel inducer 0, SIRT5 block 0 and DENV2 CPE rescue -4.
For CC(C)[C@H](C)NC(=O)N(C)C[C@H]1OCc2ccccc2-c2c(n(C)c3ccccc23)C(=O)N([C@@H](C)CO)C[C@H]1C the results were E-sel inducer 0, SIRT5 block 0 and DENV2 CPE rescue -2.
Screening O=C(NCC[C@H]1CC[C@H](NS(=O)(=O)c2ccc(F)cc2)[C@@H](CO)O1)Nc1ccc(F)cc1 returned E-sel inducer 0, SIRT5 block -3 and DENV2 CPE rescue 0.
Screening CCOc1ccc(CCN2C(=S)N([C@@H](CC(C)C)CN3CCCC3CN3C(=S)NC[C@@H]3Cc3ccc(O)cc3)C[C@@H]2Cc2ccccc2)cc1 (stereo partly specified) returned E-sel inducer 0, SIRT5 block -3 and DENV2 CPE rescue -11.
COc1ccc(CNC(=O)CCC(=O)c2ccccc2)cc1 was read as E-sel inducer -2, SIRT5 block -1 and DENV2 CPE rescue -6.
For C[C@@H]1CN([C@H](C)CO)C(=O)Cc2cc(NC(=O)CCCCCC(=O)Nc3ccccc3N)ccc2O[C@@H]1CN(C)S(C)(=O)=O the results were E-sel inducer 17 and DENV2 CPE rescue 91*.
Screening COc1ccc([Si](C)(C)[C@@H]2[C@@H](CCO)O[C@]3(C(=O)N(Cc4cccc(NC(C)=O)c4)c4ccccc43)[C@H]2C)cc1 returned SIRT5 block 21* and DENV2 CPE rescue -11.

High-throughput results deposited in PubChem BioAssay by Broad Institute.
